Assay outcomes (PubChem)
T cruzi inh: inhibitors of intracellular T. cruzi growth, primary screen, luminescence, NIH3T3 host cells; T. cruzi beta-gal in NIH3T3, 90 h; inhibition, % (test concentration not listed); 300,000 tested, 1.4% active;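 active means mean inhibition across valid replicates above about 55%, limit read from the data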;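 further: signal also drops with host cell toxicity which is not excluded here; 0% = plate median of DMSO wells and 100% = zero luminescence signal; higher percent means less beta-gal luminescence so fewer parasites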
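System: mouse NIH/3T3 fibroblasts infected with β-gal-expressing T. cruzi Tulahuen C4 / Input: NIH/3T3 cells, 5,000 per well / Buffer or medium: Low-serum DMEM with 2% FBS / Probe or stimulus: 5000 reporter trypomastigotes per well / Schedule: ≥90 h infection period, 3 h prior cell attachment / Measured by: GalScreen luminescence, 60 min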
HSF-1 act: HSF-1 activators, primary screen, NIH3T3-HGL cells, MG132 stress, luminescence, single point. NIH3T3-HGL HSF-1 luciferase reporter, 8 h; 100% = twice DMSO control signal. activation, % at 9 µM. 300,000 tested, 1.7% active. AID 504408, 2011;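 active means mean replicate activation of at least 50% with a set share of replicates each reaching 50%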;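 further: 0% = median of the neutral control wells and 100% = twice that signal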
Glyco luc inh: increase of ERlucT glycosylation luciferase signal, primary screen, N-linked glycosylation inhibitor project, D54 ERlucT cells, luminescence, set 2; D54 ERlucT glycosylation luciferase reporter, 24 h; percent of 100 nM tunicamycin response; reporter increase, % at 12.5 µM; 360,000 tested, 0.23% active; AID 588692, 2011;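 active means mean luciferase reporter signal, scaled so untreated is 0 and the glycosylation-blocking control 100, at or above a set limit in every replicate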;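 further: luciferase carries N-glycosylation sites so blocking glycosylation raises the light; 0% = median of neutral control wells and 100% = median of 100 nM tunicamycin wells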
PfHsp90 yeast 2: growth inhibition of PfHsp90-expressing yeast, primary screen, antimalarial PfHsp90 inhibitor project, S. cerevisiae, BacTiter-Glo luminescence, single point, set 2; BacTiter-Glo ATP, 48 h; yeast lacking PDR1 and PDR3 efflux regulators; inhibition, % at 9.4 µM; 310,000 tested, 0.32% active; AID 504621, 2011;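 active means every replicate shows inhibition above about 80%, whatever the replicate mean, limit read from the data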;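 further: 0% = DMSO neutral controls and 100% = 20 µM radicicol positive controls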
PvdQ inh: P. aeruginosa PvdQ acylase inhibitors, primary screen, biochemical, fluorescence, plate reader and imaging, single point. AID 488965, 2010. PvdQ acylase [Pseudomonas aeruginosa LESB58]. inhibition, % at 10 µM. purified PvdQ acylase. 340,000 tested, 0.063% active; in the data active means inhibition above about 30%, passing the limit was not always enough;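 further: 0% = vehicle neutral wells and 100% = reference inhibitor wells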
CaV13 ICDI inh: Primary screen for inhibitors of IQ motif and Ca2+-dependent inactivation inhibitor domain binding in CACNA1D, Förster resonance energy transfer in living cells, …; HEK cells, CFP/YFP FRET ICDI-IQ, plate reader, 10 min; percent FRET-ratio fall versus neutral wells; inhibition, % at 12.3 µM; 340,000 tested, 0.098% active; AID 743397;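 active means mean replicate inhibition of at least 30% and at least 1% of replicates passing that level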;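 further: 0% = median of the neutral control wells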
Numbers without * were called inactive. The list is not random: actives were taken first. Their share in the collection is about 3%.

For CCCCCCCCN1C(=O)[C@@H](CC(=O)N2CCCC2)C[C@@]2(C(=O)OC)C1=C[C@H](C1CCCC1)O[C@@H]2C the results were CaV13 ICDI inh -10.
For COCCNc1c([N+](=O)[O-])c(=O)n(-c2ccccc2)c2ccccc12 the results were T cruzi inh 5, HSF-1 act 69*, Glyco luc inh 0, PfHsp90 yeast 2 4, PvdQ inh -3 and CaV13 ICDI inh -4.
For C=CCn1c(O)c(N=Nc2ccccc2)c2ccccc21 the results were T cruzi inh -9, HSF-1 act -16, Glyco luc inh 2, PfHsp90 yeast 2 5, PvdQ inh -12 and CaV13 ICDI inh -3.
Screening O=C(C[C@@H]1C[C@@H]2c3cc(NS(=O)(=O)c4ccc(F)cc4)ccc3O[C@@H]2[C@@H](CO)O1)NC1CCCCC1 returned Glyco luc inh -2 and CaV13 ICDI inh -7.
For Cn1c(CCN2CCN(c3ccc(F)cc3)CC2)nc2cc(NC(=O)c3ccco3)ccc21 the results were T cruzi inh 2, HSF-1 act 8, Glyco luc inh -7, PfHsp90 yeast 2 17 and PvdQ inh -6.
COc1ccc(NC(=O)Cc2c(C)n(C(=O)c3ccc(Cl)cc3)c3ccc(OC)cc23)cc1 was read as T cruzi inh 44, HSF-1 act -8, Glyco luc inh -2, PfHsp90 yeast 2 -3, PvdQ inh -5 and CaV13 ICDI inh -6.
CCCCCCCCCCCC(=O)c1c(O)cccc1O was read as T cruzi inh -21, HSF-1 act 51*, Glyco luc inh -1, PfHsp90 yeast 2 5 and PvdQ inh -7.
`CN(/N=C/c1cc(Br)cc(Br)c1O)c1ccccc1` gave T cruzi inh -2, HSF-1 act 27, Glyco luc inh 1, PfHsp90 yeast 2 -4, PvdQ inh -16 and CaV13 ICDI inh -22.
For Cc1sc(NC(=O)CSc2nnc(-c3ccccc3)o2)c(C#N)c1C the results were T cruzi inh -1, HSF-1 act 43, Glyco luc inh -3, PvdQ inh -8 and CaV13 ICDI inh -3.
CCC1(C)N=C(N)Nc2nc3cc(C)c(C)cc3n21 (stereo not given) was read as T cruzi inh 28, HSF-1 act 71*, Glyco luc inh 3, PfHsp90 yeast 2 15, PvdQ inh 10 and CaV13 ICDI inh -3.
For O=C(NC1CCS(=O)(=O)C1)c1cccc(Br)c1 (stereo not given) the results were T cruzi inh -3, HSF-1 act 2, Glyco luc inh 1, PvdQ inh 41* and CaV13 ICDI inh -2.
`O=C1c2c(-c3ccc(Br)cc3)noc2CCN1Cc1cn(-c2ccccc2)nn1` gave CaV13 ICDI inh -7.
Cc1cccc(-n2ncc3c(N(C)Cc4ccccc4)ncnc32)c1 was read as T cruzi inh 5, HSF-1 act 61*, Glyco luc inh -3, PfHsp90 yeast 2 14, PvdQ inh -13 and CaV13 ICDI inh -6.
For CCN(CCCC(=O)c1ccc(F)cc1)CCc1ccccc1 the results were T cruzi inh 58*, HSF-1 act 9, Glyco luc inh -1, PfHsp90 yeast 2 -2, PvdQ inh -15 and CaV13 ICDI inh -21.
For O=c1oc2c(CN3CCCCC3)c(O)ccc2cc1-c1nc2ccccc2[nH]1 the results were Glyco luc inh 1, PfHsp90 yeast 2 26, PvdQ inh -13 and CaV13 ICDI inh 35*.
Screening CCOC(=O)[C@]12CCCC=C1N(Cc1ccco1)C(=O)[C@H](CC(=O)N1CCSCC1)C2 returned CaV13 ICDI inh -8.
`O=C1CC(c2ccccc2)=NN1c1nc(-c2ccccc2)cs1` gave T cruzi inh -6, HSF-1 act 10, Glyco luc inh 0, PfHsp90 yeast 2 92*, PvdQ inh -2 and CaV13 ICDI inh -6.
For CCCCNC(=O)c1nc(C2CCN(S(=O)(=O)c3ccccc3C(F)(F)F)CC2)oc1-c1ccccc1 the results were Glyco luc inh -3.
`Cc1ccccc1/[N+]([O-])=C/c1cccs1` gave T cruzi inh -2, HSF-1 act 95*, Glyco luc inh 0, PfHsp90 yeast 2 -2, PvdQ inh -9 and CaV13 ICDI inh -5.
Screening O=C(Nc1nc(-c2ccccc2)cs1)c1cccc([N+](=O)[O-])c1 returned T cruzi inh 55*, HSF-1 act 11, Glyco luc inh 3, PvdQ inh -16 and CaV13 ICDI inh -3.
`COC(=O)C1=C(C)N(C)C(=NCC2CC2)NC1c1cccc(F)c1` (stereo not given) gave CaV13 ICDI inh -5.
O=C(/C=C/c1cccc([N+](=O)[O-])c1)NC(=S)Nc1ccc(CN2CCOCC2)cc1 was read as T cruzi inh 17, HSF-1 act 136*, Glyco luc inh inconclusive, PfHsp90 yeast 2 -25, PvdQ inh -4 and CaV13 ICDI inh -5.
Screening Cc1ccccc1C(=O)N[C@H](C(=O)N1CCC[C@H]1C(=O)NCCc1ccccc1Cl)c1ccccc1 returned CaV13 ICDI inh -3.
`CC(C)C[C@H]1COc2cc(Br)ccc2S(=O)(=O)N1Cc1ccc(Cl)cc1` gave CaV13 ICDI inh -5.
Screening COC(=O)C(NNc1ccccc1C)(NC(=O)c1ccc(F)cc1)C(F)(F)F (stereo not given) returned T cruzi inh -35, HSF-1 act 80*, Glyco luc inh 2, PfHsp90 yeast 2 3 and PvdQ inh 1.
Cc1cccnc1NC(=S)NC(=O)/C=C/c1ccco1 was read as T cruzi inh -3, HSF-1 act inconclusive, Glyco luc inh 0, PfHsp90 yeast 2 27, PvdQ inh -5 and CaV13 ICDI inh -1.
Screening CCOC(=O)COc1ccc(/C=C2/SC(=Nc3ccccc3)N(Cc3cccnc3)C2=O)cc1OC returned T cruzi inh -4, HSF-1 act 64*, Glyco luc inh 9, PfHsp90 yeast 2 -8 and PvdQ inh -27.
For COc1ccc(N2C(=O)CC(N3CCC(c4nc5ccccc5[nH]4)CC3)C2=O)cc1 (stereo not given) the results were T cruzi inh -12, HSF-1 act 19, Glyco luc inh 2, PfHsp90 yeast 2 14, PvdQ inh 0 and CaV13 ICDI inh -6.
Screening CCCCCn1cnc2sc(CC)cc2c1=O returned T cruzi inh 8, HSF-1 act 47, Glyco luc inh 0, PfHsp90 yeast 2 -51, PvdQ inh -22 and CaV13 ICDI inh -5.
